Assay results published in ChEMBL document CHEMBL1145069, “Stereospecific synthesis of 5-substituted 2-bisarylthiocyclopentane carboxylic acids as specific matrix metalloproteinase inhibitors” (J Med Chem, 2003).
pIC50: −log10 of the molar value.

Legend:
[1] = target: Matrix metalloproteinase-9 (Homo sapiens, UniProt P14780); test: Inhibitory activity against matrix metalloprotease-9 (MMP9)
Interstitial collagenase = target: T1, Interstitial collagenase (Homo sapiens, UniProt P03956); test: Inhibitory activity against matrix metalloprotease-1 (MMP1)
T1 sequence (P03956 whole entry): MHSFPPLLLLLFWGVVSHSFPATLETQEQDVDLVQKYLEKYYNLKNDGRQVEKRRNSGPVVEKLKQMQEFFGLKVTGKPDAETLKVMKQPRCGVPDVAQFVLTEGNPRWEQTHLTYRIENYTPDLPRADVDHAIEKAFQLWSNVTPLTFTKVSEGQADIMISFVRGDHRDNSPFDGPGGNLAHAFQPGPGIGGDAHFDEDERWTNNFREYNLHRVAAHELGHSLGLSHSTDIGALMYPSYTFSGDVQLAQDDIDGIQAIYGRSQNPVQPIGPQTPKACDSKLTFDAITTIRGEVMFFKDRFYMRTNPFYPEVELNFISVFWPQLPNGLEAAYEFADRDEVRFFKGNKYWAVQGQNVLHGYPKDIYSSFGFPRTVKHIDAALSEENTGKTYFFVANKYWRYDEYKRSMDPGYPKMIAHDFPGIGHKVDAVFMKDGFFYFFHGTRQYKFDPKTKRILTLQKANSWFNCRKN

[2] = target: 72 kDa type IV collagenase (Homo sapiens, UniProt P08253); test: Inhibitory activity against matrix metalloprotease-2 (MMP2)
Collagenase 3 = Collagenase 3 (Homo sapiens, UniProt P45452); test: Inhibitory activity against matrix metalloprotease-13 (MMP13)
Stromelysin-1 = Stromelysin-1 (Homo sapiens, UniProt P08254); test: Inhibitory activity against matrix metalloprotease-3 (MMP3)
Homo sapiens [3] = species on record: Homo sapiens; test: In vitro metabolic stability and first pass metabolism was evaluated in human hepatic microsomes; type: ADME, Liver
Homo sapiens [4] = species on record: Homo sapiens; test: In vitro absorption was measured in Caco-2 cell; type: ADME
Rattus norvegicus = species on record: Rattus norvegicus; test: In vitro metabolic stability and first pass metabolism was evaluated in rat hepatic microsomes; type: ADME, Liver
Mus musculus [5] = test: Tested for antitumor activity in mice against B16F10 melanoma measured as reduction in number of metastases at 100 mg/kg (ip); type: functional
Outline: (§1)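 B16-F10 cells passaged in vitro, then 2×10^5 cells per mouse injected into the tail vein of B6D2F1 mice in PBS with 0.5% foetal calf serum. 7 mice per group. Dosing i.p. or p.o. 1 h before inoculation, then daily for 3 days (four doses). Lungs collected on day 11 and fixed in Bouin's fluid. Metastases per lung (total and ≥1 mm) given as % of control mean.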

Mus musculus [6] = test: Tested for antitumor activity in mice against B16F10 melanoma measured as reduction in number of metastases at 200 mg/kg (ip); type: functional; outline: as §1
Mus musculus [7] = test: Tested for antitumor activity in mice against B16F10 melanoma measured as reduction in number of metastases at 100 mg/kg (po); type: functional; outline: as §1
Mus musculus [8] = test: Tested for antitumor activity in mice against B16F10 melanoma measured as reduction in number of metastases at 200 mg/kg (po); type: functional; outline: as §1

Chain of Stromelysin-1 (P08254 whole entry): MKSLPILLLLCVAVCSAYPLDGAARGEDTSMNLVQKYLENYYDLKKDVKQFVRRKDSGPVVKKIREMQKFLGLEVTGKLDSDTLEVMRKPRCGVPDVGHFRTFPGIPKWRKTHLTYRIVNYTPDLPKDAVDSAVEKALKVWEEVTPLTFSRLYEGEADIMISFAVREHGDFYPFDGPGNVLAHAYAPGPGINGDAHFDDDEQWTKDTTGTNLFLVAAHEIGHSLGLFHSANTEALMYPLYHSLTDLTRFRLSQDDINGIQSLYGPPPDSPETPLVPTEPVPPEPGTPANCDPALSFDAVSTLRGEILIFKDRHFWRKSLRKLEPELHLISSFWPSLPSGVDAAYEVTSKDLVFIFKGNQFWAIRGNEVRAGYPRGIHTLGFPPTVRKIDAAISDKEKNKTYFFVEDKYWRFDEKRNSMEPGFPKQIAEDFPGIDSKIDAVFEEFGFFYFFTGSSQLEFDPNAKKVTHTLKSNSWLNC
Chain of 72 kDa type IV collagenase (P08253 whole entry): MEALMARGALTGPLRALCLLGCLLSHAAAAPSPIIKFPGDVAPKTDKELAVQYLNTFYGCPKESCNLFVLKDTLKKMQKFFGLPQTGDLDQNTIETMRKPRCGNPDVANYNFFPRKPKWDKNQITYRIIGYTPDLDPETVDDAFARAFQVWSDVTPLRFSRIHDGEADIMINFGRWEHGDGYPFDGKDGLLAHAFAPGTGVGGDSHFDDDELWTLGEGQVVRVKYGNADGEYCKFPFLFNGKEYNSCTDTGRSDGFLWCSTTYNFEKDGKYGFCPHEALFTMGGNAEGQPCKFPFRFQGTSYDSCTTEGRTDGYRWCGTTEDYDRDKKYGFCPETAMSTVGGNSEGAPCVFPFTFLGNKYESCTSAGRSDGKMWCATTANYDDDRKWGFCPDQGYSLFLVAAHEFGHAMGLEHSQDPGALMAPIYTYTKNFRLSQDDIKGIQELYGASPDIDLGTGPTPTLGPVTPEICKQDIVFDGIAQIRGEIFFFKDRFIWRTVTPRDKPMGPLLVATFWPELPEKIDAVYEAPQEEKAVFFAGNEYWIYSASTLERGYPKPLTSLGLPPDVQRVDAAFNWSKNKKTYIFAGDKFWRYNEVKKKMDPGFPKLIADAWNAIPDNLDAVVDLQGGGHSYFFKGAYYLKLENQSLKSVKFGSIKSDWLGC
Chain of Matrix metalloproteinase-9 (P14780 whole entry): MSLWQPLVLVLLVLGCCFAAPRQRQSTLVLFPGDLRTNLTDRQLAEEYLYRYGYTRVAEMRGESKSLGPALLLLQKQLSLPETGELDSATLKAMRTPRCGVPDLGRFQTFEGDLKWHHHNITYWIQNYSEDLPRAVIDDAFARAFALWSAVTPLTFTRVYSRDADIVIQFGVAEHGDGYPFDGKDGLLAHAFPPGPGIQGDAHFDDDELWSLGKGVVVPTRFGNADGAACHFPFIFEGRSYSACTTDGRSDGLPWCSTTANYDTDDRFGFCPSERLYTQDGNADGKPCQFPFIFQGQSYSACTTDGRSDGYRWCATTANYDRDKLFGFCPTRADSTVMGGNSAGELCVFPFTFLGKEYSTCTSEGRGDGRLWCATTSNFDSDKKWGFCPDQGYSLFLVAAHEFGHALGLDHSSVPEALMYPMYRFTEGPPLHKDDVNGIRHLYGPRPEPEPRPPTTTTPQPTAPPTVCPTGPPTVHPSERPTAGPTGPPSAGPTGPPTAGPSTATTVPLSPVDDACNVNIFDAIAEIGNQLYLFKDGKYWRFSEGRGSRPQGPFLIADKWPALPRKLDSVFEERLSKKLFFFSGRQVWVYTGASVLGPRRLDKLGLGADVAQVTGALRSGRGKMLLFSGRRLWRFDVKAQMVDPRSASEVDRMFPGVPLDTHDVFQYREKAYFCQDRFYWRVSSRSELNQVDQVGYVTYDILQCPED

SMILES | pIC50 [1] | pIC50 (Interstitial collagenase) | pIC50 [2] | pIC50 (Collagenase 3) | pIC50 (Stromelysin-1) | MF (Homo sapiens [3]) | Absorption (Homo sapiens [4]) | MF (Rattus norvegicus) | No. of metastases (Mus musculus [5]) | No. of metastases (Mus musculus [6]) | No. of metastases (Mus musculus [7]) | No. of metastases (Mus musculus [8])
N#Cc1ccc(-c2ccc(S[C@H]3CC[C@@H](Cn4c(=O)nc5ccccn5c4=O)[C@@H]3C(=O)O)cc2)cc1 | 7.51 | < 6.00 | 7.70 | 7.51 | 6.99 | – | – | – | – | – | – | –
O=C(O)[C@H]1[C@H](CN2C(=O)c3ccccc3C2=O)CC[C@@H]1S(=O)(=O)CCc1ccc(-c2ccc(Cl)cc2)cc1 | 7.41 | 5.27 | 7.12 | 6.09 | 7.19 | 91% | 92% | 58% | 78 | 109 | – | –
O=C(O)[C@H]1[C@H](Cn2nnc3ccccc3c2=O)CC[C@@H]1S(=O)(=O)CCc1ccc(-c2ccc(Cl)cc2)cc1 | 6.88 | < 4.00 | 6.42 | 8.55 | 6.60 | – | – | – | – | – | – | –
O=C(O)[C@H]1[C@H](Cn2nc3ccccn3c2=O)CC[C@@H]1Sc1ccc(-c2ccc(Cl)cc2)cc1 | 7.43 | 5.00 | 7.60 | 7.49 | 6.74 | – | – | – | – | – | – | –
CSc1ccc(-c2ccc(S[C@H]3CC[C@@H](Cn4nnc5ccccc5c4=O)[C@@H]3C(=O)O)cc2)cc1 | 8.40 | < 5.00 | 8.30 | 7.89 | 7.68 | – | – | – | – | – | – | –
O=C(O)[C@H]1[C@H](CN2C(=O)c3ccccc3C2=O)CC[C@@H]1S(=O)(=O)CCc1ccc(-c2ccc(F)cc2)cc1 | 7.33 | – | 7.12 | 6.53 | 6.50 | – | – | – | – | – | – | –
O=C(O)[C@H]1[C@H](Cn2c(=O)nc3ccccn3c2=O)CC[C@@H]1Sc1ccc(-c2ccc(Cl)cc2)cc1 | 7.52 | < 5.00 | 8.05 | 7.57 | 6.87 | – | – | – | – | – | – | –
O=C(O)[C@H]1[C@H](Cn2nnc3ccccc3c2=O)CC[C@@H]1SCCc1ccc(-c2ccc(Cl)cc2)cc1 | 7.62 | < 4.15 | 6.97 | 6.41 | 7.21 | 63% | 91% | 76% | 51 | 31 | 65 | 80
O=C(O)[C@H]1[C@H](Cn2nnc3ccccc3c2=O)CC[C@@H]1Sc1ccc(-c2c[nH]nn2)cc1 | < 4.00 | < 4.00 | < 4.00 | < 4.00 | < 4.00 | – | – | – | – | – | – | –
O=C(O)[C@@H]1[C@@H](Cn2nnc3ccccc3c2=O)CC[C@H]1Sc1ccc(-c2ccc(Cl)cc2)cc1 | 5.52 | 4.17 | 6.13 | 8.72 | 5.28 | – | – | – | – | – | – | –
CSc1ccc(-c2ccc(S[C@H]3CC[C@@H](Cn4c(=O)nc5ccccn5c4=O)[C@@H]3C(=O)O)cc2)cc1 | 7.80 | 4.20 | 7.85 | 6.71 | 6.52 | – | – | – | – | – | – | –
O=C(O)[C@H]1[C@H](CN2NNc3nc[nH]c3C2=O)CC[C@@H]1Sc1ccc(-c2ccc(Cl)cc2)cc1 | 6.19 | 5.18 | 6.89 | 6.17 | 7.68 | – | – | – | – | – | – | –
O=C(O)[C@H]1[C@H](CN2C(=O)c3ccccc3C2=O)CC[C@@H]1SCCc1ccc(-c2ccc(Cl)cc2)cc1 | 7.89 | 4.30 | 7.14 | 6.89 | 7.35 | 61% | 94% | 43% | 96 | 43 | 69 | 64.5
N#Cc1ccc(-c2ccc(S[C@H]3CC[C@@H](Cn4nnc5ccccc5c4=O)[C@@H]3C(=O)O)cc2)cc1 | 7.62 | < 5.00 | 7.89 | 7.96 | 8.30 | – | – | – | – | – | – | –
O=C(O)[C@H]1[C@H](Cn2nnc3ccccc3c2=O)CC[C@@H]1S(=O)(=O)c1ccc(-c2ccc(Cl)cc2)cc1 | 6.29 | < 4.00 | 7.08 | 8.74 | 6.16 | – | – | – | – | – | – | –
